# Results from ChEMBL document CHEMBL1128218, “New alpha-thiol dipeptide dual inhibitors of angiotensin-I converting enzyme and neutral endopeptidase EC 3.4.24.11” (J Med Chem, 1995).
# Assays:
# Neprilysin = target: T1, Neprilysin (Rattus norvegicus, UniProt P07861); experiment: Evaluation of in vitro inhibitory activity against Neutral endopeptidase
# T1 sequence (P07861 whole entry): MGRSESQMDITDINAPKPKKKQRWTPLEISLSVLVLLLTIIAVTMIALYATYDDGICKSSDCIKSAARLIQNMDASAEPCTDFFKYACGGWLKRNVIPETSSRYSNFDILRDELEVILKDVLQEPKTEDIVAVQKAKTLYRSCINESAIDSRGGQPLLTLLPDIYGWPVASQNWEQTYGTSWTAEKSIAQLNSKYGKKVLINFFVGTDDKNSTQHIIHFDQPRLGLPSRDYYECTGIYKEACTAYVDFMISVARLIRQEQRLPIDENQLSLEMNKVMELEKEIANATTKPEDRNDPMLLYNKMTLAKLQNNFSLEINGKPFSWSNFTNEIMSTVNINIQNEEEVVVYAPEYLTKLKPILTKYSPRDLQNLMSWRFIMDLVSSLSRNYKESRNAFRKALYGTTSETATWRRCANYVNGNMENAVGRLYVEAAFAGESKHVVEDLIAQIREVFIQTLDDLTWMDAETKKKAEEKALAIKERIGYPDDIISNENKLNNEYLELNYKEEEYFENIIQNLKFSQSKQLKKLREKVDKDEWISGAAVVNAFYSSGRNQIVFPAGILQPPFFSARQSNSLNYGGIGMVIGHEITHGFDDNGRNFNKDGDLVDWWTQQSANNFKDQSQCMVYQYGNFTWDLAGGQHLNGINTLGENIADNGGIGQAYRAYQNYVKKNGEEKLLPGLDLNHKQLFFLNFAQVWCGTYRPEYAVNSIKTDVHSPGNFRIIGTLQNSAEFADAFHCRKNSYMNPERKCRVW
# Procedure, shortened: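 Rat kidney cortex membrane homogenate (4.2 μg protein) preincubated 10 min at 25 °C with increasing inhibitor concentrations. Then 500 μM GAAP (final) in 50 mM Tris pH 7.4 with leucine aminopeptidase M, 25 min at 25 °C. Done in duplicate; IC50 from curves of seven points near the IC50.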
# [1] = target: T2, Angiotensin-converting enzyme (Oryctolagus cuniculus, UniProt P12822); experiment: Evaluation of in vitro inhibitory activity against Angiotensin I converting enzyme
# T2 sequence (P12822 whole entry): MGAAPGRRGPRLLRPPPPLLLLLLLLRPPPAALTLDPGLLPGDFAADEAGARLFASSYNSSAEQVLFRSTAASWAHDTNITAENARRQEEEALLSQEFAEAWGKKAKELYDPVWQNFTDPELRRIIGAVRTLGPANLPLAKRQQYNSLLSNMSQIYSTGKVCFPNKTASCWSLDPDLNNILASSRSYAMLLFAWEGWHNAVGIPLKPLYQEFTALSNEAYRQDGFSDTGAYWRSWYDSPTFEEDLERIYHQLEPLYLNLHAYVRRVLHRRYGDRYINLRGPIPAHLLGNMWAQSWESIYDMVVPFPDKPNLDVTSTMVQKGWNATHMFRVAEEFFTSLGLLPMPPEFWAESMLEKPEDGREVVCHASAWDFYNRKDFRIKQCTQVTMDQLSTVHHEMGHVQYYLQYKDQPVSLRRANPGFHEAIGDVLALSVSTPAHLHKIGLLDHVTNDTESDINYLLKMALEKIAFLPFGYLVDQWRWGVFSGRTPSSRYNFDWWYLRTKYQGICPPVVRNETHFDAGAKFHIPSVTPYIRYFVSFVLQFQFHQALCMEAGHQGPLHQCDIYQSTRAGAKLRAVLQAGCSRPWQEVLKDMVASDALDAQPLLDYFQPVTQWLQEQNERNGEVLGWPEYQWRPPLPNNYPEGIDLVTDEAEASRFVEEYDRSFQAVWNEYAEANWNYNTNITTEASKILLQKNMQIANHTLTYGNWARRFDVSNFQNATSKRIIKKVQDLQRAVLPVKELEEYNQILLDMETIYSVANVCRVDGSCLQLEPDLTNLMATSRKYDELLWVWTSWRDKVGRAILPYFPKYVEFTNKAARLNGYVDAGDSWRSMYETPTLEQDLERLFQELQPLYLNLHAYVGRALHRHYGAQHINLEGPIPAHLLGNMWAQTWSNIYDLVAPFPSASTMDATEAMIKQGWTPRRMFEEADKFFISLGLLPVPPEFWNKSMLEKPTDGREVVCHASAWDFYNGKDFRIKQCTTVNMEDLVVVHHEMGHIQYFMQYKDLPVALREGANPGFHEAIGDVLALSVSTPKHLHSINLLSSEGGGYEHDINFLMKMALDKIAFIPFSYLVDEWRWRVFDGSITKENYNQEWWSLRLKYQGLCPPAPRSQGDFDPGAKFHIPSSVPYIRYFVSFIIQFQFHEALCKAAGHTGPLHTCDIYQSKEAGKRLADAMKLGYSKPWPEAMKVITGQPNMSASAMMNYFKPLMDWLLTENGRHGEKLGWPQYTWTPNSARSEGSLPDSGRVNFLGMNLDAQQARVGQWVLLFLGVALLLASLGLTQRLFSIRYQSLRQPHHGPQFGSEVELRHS
# Procedure, shortened: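 Rabbit lung ACE in 300 mM NaCl, 100 mM KH2PO4 (pH 8.3). Enzyme and drug mixed, then hippurylhistidylleucine (2 mg/mL stock) added and incubated 75 min at room temperature. Stopped with 1 N NaOH, o-phthalaldehyde added for 10 min at 25 °C, acidified with HCl, OD read at 360 nm.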
# [2] = target: T3, Angiotensin-converting enzyme (Rattus norvegicus) (UniProt P47820); experiment: Evaluation of plasma inhibition of Angiotensin I converting enzyme activity in conscious rat 1 hour after intravenous administration at a dose of 10 mg/kg; assay type: functional, organism-based; design: dose 10 mg/kg
# T3 sequence (whole entry): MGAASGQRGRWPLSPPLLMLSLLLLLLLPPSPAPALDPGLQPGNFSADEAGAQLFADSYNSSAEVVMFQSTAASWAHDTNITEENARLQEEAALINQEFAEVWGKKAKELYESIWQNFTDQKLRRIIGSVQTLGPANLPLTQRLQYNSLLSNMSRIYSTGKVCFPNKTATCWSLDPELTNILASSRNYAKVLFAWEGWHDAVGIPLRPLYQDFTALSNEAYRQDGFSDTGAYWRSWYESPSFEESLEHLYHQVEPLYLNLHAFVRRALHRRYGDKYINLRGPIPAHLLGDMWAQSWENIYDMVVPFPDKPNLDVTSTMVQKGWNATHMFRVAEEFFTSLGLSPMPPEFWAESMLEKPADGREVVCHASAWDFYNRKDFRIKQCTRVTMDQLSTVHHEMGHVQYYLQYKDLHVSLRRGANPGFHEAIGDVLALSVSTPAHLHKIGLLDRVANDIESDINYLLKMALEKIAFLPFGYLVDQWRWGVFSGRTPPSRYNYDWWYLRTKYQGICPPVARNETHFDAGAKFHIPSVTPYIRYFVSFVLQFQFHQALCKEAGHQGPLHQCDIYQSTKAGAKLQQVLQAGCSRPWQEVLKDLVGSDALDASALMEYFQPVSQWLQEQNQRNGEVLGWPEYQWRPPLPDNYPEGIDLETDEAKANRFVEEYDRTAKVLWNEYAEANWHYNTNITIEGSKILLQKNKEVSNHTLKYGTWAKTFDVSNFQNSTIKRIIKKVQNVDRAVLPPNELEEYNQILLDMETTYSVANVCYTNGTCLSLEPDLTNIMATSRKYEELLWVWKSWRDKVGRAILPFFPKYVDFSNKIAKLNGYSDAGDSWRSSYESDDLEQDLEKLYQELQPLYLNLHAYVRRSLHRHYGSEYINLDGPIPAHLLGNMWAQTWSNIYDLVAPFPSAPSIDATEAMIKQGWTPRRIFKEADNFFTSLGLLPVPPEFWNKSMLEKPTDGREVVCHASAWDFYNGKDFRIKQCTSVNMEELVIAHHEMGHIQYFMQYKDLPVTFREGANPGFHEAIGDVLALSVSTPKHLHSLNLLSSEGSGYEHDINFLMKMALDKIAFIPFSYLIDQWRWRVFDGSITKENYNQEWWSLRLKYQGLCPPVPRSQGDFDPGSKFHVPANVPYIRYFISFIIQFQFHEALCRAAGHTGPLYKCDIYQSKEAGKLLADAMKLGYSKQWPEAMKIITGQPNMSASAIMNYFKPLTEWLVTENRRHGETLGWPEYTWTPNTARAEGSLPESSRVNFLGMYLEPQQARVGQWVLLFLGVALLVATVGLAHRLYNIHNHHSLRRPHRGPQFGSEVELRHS
# Procedure, shortened: (§1)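 Male conscious normotensive Sprague-Dawley rats (275-390 g) fitted the day before with femoral arterial and venous catheters under methohexital anesthesia. Three angiotensin-I challenges (300 ng/kg iv) given as baseline. Compound given iv, ia or po (12.3 mg/kg po dose in 3% cornstarch at 1 mg/mL), then AI challenges repeated at set times. Pressor response compared with the mean baseline response and expressed as % inhibition.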
# [3] = target: T3, Angiotensin-converting enzyme (Rattus norvegicus); experiment: Evaluation of plasma inhibition of Angiotensin I converting enzyme activity in conscious rat 2 hour after oral administration at a dose of 10 mg/kg; assay type: functional, organism-based; design: dose 10 mg/kg
# [4] = target: T3, Angiotensin-converting enzyme (Rattus norvegicus); experiment: Evaluation of plasma inhibition of Angiotensin I converting enzyme activity in conscious rat 2 hours after ia administration at a dose of 10 mg/kg; assay type: functional, organism-based; design: dose 10 mg/kg; procedure, shortened: as §1
# [5] = target: T3, Angiotensin-converting enzyme (Rattus norvegicus); experiment: Evaluation of plasma inhibition of Angiotensin I converting enzyme activity in conscious rat 4 hours after ia administration at a dose of 10 mg/kg; assay type: functional, organism-based; design: dose 10 mg/kg; procedure, shortened: as §1
# [6] = target: T3, Angiotensin-converting enzyme (Rattus norvegicus); experiment: Evaluation of plasma inhibition of Angiotensin I converting enzyme activity in conscious rat 6 hour after oral administration at a dose of 10 mg/kg; assay type: functional, organism-based; design: dose 10 mg/kg; procedure, shortened: as §1
# [7] = target: T3, Angiotensin-converting enzyme (Rattus norvegicus); experiment: Evaluation of plasma inhibition of Angiotensin I converting enzyme activity in conscious rat 1 hour after ia administration at a dose of 10 mg/kg; assay type: functional, organism-based; design: dose 10 mg/kg; procedure, shortened: as §1
# [8] = target: T3, Angiotensin-converting enzyme (Rattus norvegicus); experiment: Evaluation of plasma inhibition of Angiotensin I converting enzyme activity in conscious rat 1 hour after oral administration at a dose of 10 mg/kg; assay type: functional, organism-based; design: dose 10 mg/kg
# [9] = target: T3, Angiotensin-converting enzyme (Rattus norvegicus); experiment: Evaluation of plasma inhibition of Angiotensin I converting enzyme activity in conscious rat 6 hours after ia administration at a dose of 10 mg/kg; assay type: functional, organism-based; design: dose 10 mg/kg; procedure, shortened: as §1
# [10] = target: T3, Angiotensin-converting enzyme (Rattus norvegicus); conditions: Plasma; 10 mg/kg
# [11] = target: T3, Angiotensin-converting enzyme (Rattus norvegicus); experiment: Evaluation of plasma inhibition of Angiotensin I converting enzyme activity in conscious rat 2 hours after intravenous administration at a dose of 10 mg/kg; assay type: functional, organism-based; design: dose 10 mg/kg; procedure, shortened: as §1
# [12] = target: T3, Angiotensin-converting enzyme (Rattus norvegicus); experiment: Evaluation of plasma inhibition of Angiotensin I converting enzyme activity in conscious rat 1 hour after peroral administration at a dose of 12.3 mg/kg; assay type: functional, organism-based; design: dose 12.3 mg/kg; procedure, shortened: as §1
# [13] = target: T3, Angiotensin-converting enzyme (Rattus norvegicus); experiment: Evaluation of plasma inhibition of Angiotensin I converting enzyme activity in conscious rat 2 hours after peroral administration at a dose of 12.3 mg/kg; assay type: functional, organism-based; design: dose 12.3 mg/kg; procedure, shortened: as §1
# [14] = target: T3, Angiotensin-converting enzyme (Rattus norvegicus); experiment: Evaluation of plasma inhibition of Angiotensin I converting enzyme activity in conscious rat 4 hours after peroral administration at a dose of 12.3 mg/kg; assay type: functional, organism-based; design: dose 12.3 mg/kg; procedure, shortened: as §1
# [15] = target: T3, Angiotensin-converting enzyme (Rattus norvegicus); experiment: Evaluation of plasma inhibition of Angiotensin I converting enzyme activity in conscious rat 6 hours after peroral administration at a dose of 12.3 mg/kg; assay type: functional, organism-based; design: dose 12.3 mg/kg; procedure, shortened: as §1
smiles,measurement,setting,value
"CC(C)CC(NP(=O)(O)OC1O[C@@H](C)[C@H](O)[C@@H](O)[C@H]1O)C(=O)N[C@@H](Cc1c[nH]c2ccccc12)C(=O)O (single isomer, unassigned) [PHOSPHORAMIDON]",IC50,Neprilysin,26 nM
CC(C)[C@H](S)C(=O)NC1(C(=O)N[C@@H](Cc2ccc(O)cc2)C(=O)O)CC2CCC1C2 (stereo not given in full),IC50,[1],65 nM
same,IC50,Neprilysin,15 nM
O=C(O)[C@H](Cc1ccc(O)cc1)NC(=O)C1(NC(=O)C2(S)CCCC2)CCCC1,IC50,[1],17 nM
same,inhibition,[2],3%
same,IC50,Neprilysin,5.2 nM
C[C@H](CS)C(=O)N1CCC[C@H]1C(=O)O,inhibition,[3],78%
same,inhibition,[4],60%
same,inhibition,[5],26%
same,inhibition,[6],13%
same,inhibition,[7],96%
same,inhibition,[8],100%
same,inhibition,[9],3%
same,inhibition,[10],36%
CC(C)[C@H](S)C(=O)NC1(C(=O)N[C@@H](Cc2c[nH]c3ccc(O)cc23)C(=O)O)CCCC1,IC50,[1],13 nM
same,IC50,Neprilysin,2 nM
COc1ccc(C[C@H](NC(=O)C2(NC(=O)[C@@H](S)C(C)C)CCCC2)C(=O)O)cc1,IC50,[1],19 nM
same,IC50,Neprilysin,2.2 nM
CC(C)[C@H](S)C(=O)NC1(C(=O)N[C@@H](Cc2cccnc2)C(=O)O)CCCC1,IC50,[1],37 nM
same,IC50,Neprilysin,3.1 nM
CC(C)[C@H](S)C(=O)NC1(C(=O)N[C@@H](Cc2ccc(O)cc2)C(=O)O)CCCCC1,IC50,[1],33 nM
same,inhibition,[11],10%
same,inhibition,[2],22%
same,IC50,Neprilysin,8.7 nM
O=C(O)CN1C(=O)[C@@H](N[C@@H](CCc2ccccc2)C(=O)O)CCc2ccccc21,inhibition,[4],74%
same,inhibition,[5],27%
same,inhibition,[7],100%
same,inhibition,[9],7%
CC(C)[C@H](S)C(=O)N[C@@H](Cc1ccc(-c2ccccc2)cc1)C(=O)N[C@@H](Cc1ccc(O)cc1)C(=O)O,IC50,[1],62 nM
CCOC(=O)[C@H](Cc1c[nH]c2ccccc12)NC(=O)C1(NC(=O)[C@@H](SC(C)=O)C(C)C)CCCC1,inhibition,[12],83%
same,inhibition,[13],72%
same,inhibition,[14],71%
same,inhibition,[15],64%
CC(C)[C@H](S)C(=O)NC1(C(=O)N[C@@H](Cc2ccc(-c3ccccc3)cc2)C(=O)O)CCCC1,IC50,[1],139 nM
same,IC50,Neprilysin,16 nM
